From ChEMBL document CHEMBL1151755, “Crystal structure of the peroxisome proliferator-activated receptor gamma (PPARgamma) ligand binding domain complexed with a novel partial agonist: a new region of the hydrophobic pocket could be exploited for drug design” (J Med Chem, 2008)
Calls of active or inactive are those of the source. The calls are words filed in the database; no cut-off is given here.

How the values were obtained:
Assay type in all cases: cell-based
Settings in all cases: HepG2
[1] = biological target: Nuclear receptor subfamily 4 group A member 2 (Homo sapiens) (UniProt P43354); assay: Increase in transcriptional activity of Nurr1 ligand binding domain expressed in human Hep G2 cells co-transfected with Gal4-DBD by luciferase reporter gene assay
Outline: (§1)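 HepG2 cells transfected for 4 h by calcium phosphate coprecipitation with 100 ng pGal4UAS-luciferase, 50 ng Gal4-LBD receptor vector and 300 ng CMV-β-galactosidase plasmid for normalization. Cells were washed in PBS, then refed with serum-free DMEM/F-12 containing penicillin/streptomycin and compound or 0.1% ethanol vehicle for 20 h. Luciferase read-out was normalized to β-galactosidase. Experiments were repeated at least three times.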

[2] = biological target: T1, Hepatocyte nuclear factor 4-alpha (Homo sapiens) (UniProt P41235); assay: Increase in transcriptional activity of HNF-4alpha ligand binding domain expressed in human Hep G2 cells co-transfected with Gal4-DBD by luciferase reporter gene assay; outline: as §1
T1 sequence (whole entry): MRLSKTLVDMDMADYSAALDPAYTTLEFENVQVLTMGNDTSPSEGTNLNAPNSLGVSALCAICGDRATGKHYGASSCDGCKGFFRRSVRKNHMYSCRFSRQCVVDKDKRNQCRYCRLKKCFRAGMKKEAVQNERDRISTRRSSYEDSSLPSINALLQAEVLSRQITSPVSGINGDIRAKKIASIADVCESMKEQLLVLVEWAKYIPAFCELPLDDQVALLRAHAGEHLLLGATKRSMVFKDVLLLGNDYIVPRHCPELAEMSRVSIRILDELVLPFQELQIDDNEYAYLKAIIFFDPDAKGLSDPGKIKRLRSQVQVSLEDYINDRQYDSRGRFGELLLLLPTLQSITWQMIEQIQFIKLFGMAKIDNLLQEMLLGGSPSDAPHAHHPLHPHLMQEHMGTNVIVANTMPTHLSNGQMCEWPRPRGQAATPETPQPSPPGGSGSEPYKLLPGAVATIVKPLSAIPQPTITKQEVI

[3] = biological target: T2, Retinoic acid receptor alpha (Homo sapiens) (UniProt P10276); assay: Increase in transcriptional activity of RARalpha ligand binding domain expressed in human Hep G2 cells co-transfected with Gal4-DBD by luciferase reporter gene assay; outline: as §1
T2 sequence (whole entry): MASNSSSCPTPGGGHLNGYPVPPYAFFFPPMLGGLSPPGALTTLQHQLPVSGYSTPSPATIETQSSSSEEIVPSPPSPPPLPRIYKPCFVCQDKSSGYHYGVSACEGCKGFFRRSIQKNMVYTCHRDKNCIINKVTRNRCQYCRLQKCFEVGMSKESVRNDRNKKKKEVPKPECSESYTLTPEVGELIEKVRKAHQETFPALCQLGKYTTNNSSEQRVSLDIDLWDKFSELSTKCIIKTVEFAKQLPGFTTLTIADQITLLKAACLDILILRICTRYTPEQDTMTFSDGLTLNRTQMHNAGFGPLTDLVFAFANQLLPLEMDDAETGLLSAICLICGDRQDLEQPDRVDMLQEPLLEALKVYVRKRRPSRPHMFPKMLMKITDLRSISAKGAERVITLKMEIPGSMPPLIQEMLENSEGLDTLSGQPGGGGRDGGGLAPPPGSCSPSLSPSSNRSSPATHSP

[4] = biological target: T3, Peroxisome proliferator-activated receptor alpha (Mus musculus) (UniProt P23204); assay: Agonist activity at mouse PPARalpha ligand binding domain expressed in human Hep G2 cells co-transfected with Gal4-DBD by luciferase reporter gene assay relative to Wy 14,643
T3 sequence (whole entry): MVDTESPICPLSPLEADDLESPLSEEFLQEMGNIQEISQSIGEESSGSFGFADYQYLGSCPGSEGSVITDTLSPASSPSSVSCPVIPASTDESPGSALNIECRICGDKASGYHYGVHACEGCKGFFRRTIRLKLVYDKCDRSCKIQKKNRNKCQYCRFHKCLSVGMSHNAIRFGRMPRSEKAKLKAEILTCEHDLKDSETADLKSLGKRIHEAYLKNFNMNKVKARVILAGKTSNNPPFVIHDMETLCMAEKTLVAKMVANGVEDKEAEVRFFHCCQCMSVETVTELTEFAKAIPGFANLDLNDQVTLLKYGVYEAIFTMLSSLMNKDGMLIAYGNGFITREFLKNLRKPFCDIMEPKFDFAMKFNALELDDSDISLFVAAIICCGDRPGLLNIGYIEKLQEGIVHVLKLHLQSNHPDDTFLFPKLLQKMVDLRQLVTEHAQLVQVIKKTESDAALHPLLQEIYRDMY
Outline: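 HepG2 cells received the Gal4-receptor LBD construct (50 ng), pGal4UAS-luciferase (100 ng) and pCMVβ (300 ng) by calcium phosphate coprecipitation for 4 h. They were then treated in serum-free DMEM/F-12 with ligand or 0.1% ethanol for 20 h. Luciferase was normalized to β-galactosidase, and efficacy was expressed as percent of the Wy 14,643 maximum (100%). Values are mean ± SEM of 3–5 experiments in triplicate.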

[5] = biological target: T4, Peroxisome proliferator-activated receptor delta (Homo sapiens) (UniProt Q03181); assay: Increase in transcriptional activity of human PPARbeta/delta ligand binding domain expressed in human Hep G2 cells co-transfected with Gal4-DBD by luciferase reporter gene assay; outline: as §1
T4 sequence (whole entry): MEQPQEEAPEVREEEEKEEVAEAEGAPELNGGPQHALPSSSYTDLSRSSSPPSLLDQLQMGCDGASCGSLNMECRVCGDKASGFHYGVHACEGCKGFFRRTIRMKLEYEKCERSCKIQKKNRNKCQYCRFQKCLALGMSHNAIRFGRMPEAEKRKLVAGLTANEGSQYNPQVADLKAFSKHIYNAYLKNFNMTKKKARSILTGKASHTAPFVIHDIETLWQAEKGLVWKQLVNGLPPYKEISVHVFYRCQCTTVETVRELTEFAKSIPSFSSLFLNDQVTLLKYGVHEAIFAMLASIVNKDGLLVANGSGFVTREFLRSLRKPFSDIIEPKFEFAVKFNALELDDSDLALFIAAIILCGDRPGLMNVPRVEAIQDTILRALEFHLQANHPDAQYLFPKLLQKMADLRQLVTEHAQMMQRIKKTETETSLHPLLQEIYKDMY

Chain of Nuclear receptor subfamily 4 group A member 2 (Homo sapiens) (P43354 whole entry, the tested form may be a part): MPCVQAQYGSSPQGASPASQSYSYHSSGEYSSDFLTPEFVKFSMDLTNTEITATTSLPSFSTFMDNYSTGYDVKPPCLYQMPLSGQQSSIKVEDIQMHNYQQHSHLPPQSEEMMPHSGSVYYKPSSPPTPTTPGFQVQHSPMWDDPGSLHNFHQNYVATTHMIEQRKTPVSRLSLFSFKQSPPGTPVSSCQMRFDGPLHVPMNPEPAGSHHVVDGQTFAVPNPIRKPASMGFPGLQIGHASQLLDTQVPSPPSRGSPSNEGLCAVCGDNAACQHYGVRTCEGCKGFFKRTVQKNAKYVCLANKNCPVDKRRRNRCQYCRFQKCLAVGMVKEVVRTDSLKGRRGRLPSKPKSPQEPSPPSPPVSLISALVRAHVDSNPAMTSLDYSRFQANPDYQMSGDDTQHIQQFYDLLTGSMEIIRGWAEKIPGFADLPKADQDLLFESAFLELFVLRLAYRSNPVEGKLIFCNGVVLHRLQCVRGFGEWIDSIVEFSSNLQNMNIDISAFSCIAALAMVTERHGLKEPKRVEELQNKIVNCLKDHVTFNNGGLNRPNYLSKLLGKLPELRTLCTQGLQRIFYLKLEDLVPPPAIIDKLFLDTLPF

SMILES	Activity [1]	Activity [2]	Activity [3]	Efficacy [4]	Activity [5]	Activity [4]
O=C(O)[C@H](Cc1ccccc1)Oc1ccc(-c2ccccc2)cc1	inactive	inactive	inactive	120%	inactive	–
O=C(O)[C@@H](Cc1ccccc1)Oc1ccc(-c2ccccc2)cc1	inactive	inactive	inactive	–	inactive	inactive
